Experimental findings from the array DNA melting data of Ke et al. (doi:10.1101/2024.01.08.574731) are described below.

Series [1] can be described thus: folding enthalpy; higher = less favourable; fluorescence melt of hairpins on a sequencing array, two-state fit. The following applies: sodium 0.088 M. A digest of the protocol: (§1)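 To match UV melts, fitted temperatures were raised by 9.35 °C. These fits were bootstrapped two-state models that gave melting temperature and folding enthalpy, combined by inverse variance over four replicates. The input was normalised Cy3 fluorescence of library hairpins with annealed Cy3 and quencher oligos on a sequenced MiSeq flow cell, imaged in 50 mM Na-HEPES pH 8.0, 25 mM NaCl in 2.5 °C steps up to 60 °C.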

Series [2] can be described thus: melting temperature; fluorescence melt of hairpins on a sequencing array, two-state fit, raised by 9.35 °C to match UV melts. Conditions: sodium 0.088 M. An outline of the steps: as §1

As for GAAATGAAAATTTC (((((....))))), the folding enthalpy in series [1] is -12.2 kcal/mol. In series [2], the Tm amounted to 30.1 °C.

As to GGGCGCTCGAAAGAGCCC (((..(((....)))))), the folding enthalpy in series [1] is -14 kcal/mol. In addition, the Tm in series [2] was found to be 56.9 °C.

Take GAGCAAGGAAACTTGTTC ((.((((....)))).)): the folding enthalpy in series [1] is -26.1 kcal/mol. Besides, the Tm in series [2] turned out to be 36.2 °C.

Consider GAAAATGGAAACATTTCC (.(((((....))))).), for which, in series [1], the folding enthalpy was -17 kcal/mol. Further, the Tm in series [2] amounted to 28.6 °C.

For GTACCCCCGAAAGGGTAC (((..(((....)))))), the folding enthalpy in series [1] was -25.7 kcal/mol. Besides, in series [2], the Tm stood at 52.3 °C.

Turning to GACGCCGAAAGGCGTGTC ((((((....)))..))), in series [1], the folding enthalpy was -8.76 kcal/mol. In addition, the Tm in series [2] was 66.9 °C.

As to GGGAGTGGAAACATTCCC ((((.((....)).)))), the folding enthalpy in series [1] is -33.5 kcal/mol. In addition, in series [2], the Tm stood at 48.2 °C.

Consider GTAGTCGAAAGACTATAC ((((((....)))..))), for which the folding enthalpy in series [1] was -13.2 kcal/mol. For the same sequence, the Tm in series [2] came out at 42 °C.

With GCCTGGCGAAAGCCCAGC ((..(((....)))..)), the folding enthalpy in series [1] is -10.9 kcal/mol. For the same sequence, in series [2], the Tm was found to be 47.3 °C.

Take GAGTTGGGAAACCAGCTC (((.(((....))).))): the folding enthalpy in series [1] is -34.7 kcal/mol. The Tm in series [2] was determined as 48.9 °C.

On to GTGTGTGGAAACACGCAC (((.(((....))).))), for which the folding enthalpy in series [1] is -40 kcal/mol. Moreover, the Tm in series [2] came to 58.7 °C.

Turning to GATCGCCAGTGCGATC ((((((....)))))), the folding enthalpy in series [1] is -34.9 kcal/mol. For the same sequence, the Tm in series [2] came to 64.4 °C.

For the sequence GATCTGCCGAAAGGCATC (((..(((....)))))), in series [1], the folding enthalpy was -6.41 kcal/mol. For the same sequence, the Tm in series [2] was 24.6 °C.

For GAATGCGAAAGCATTTC ((((((....))).))), the folding enthalpy in series [1] is -12.5 kcal/mol. Also, in series [2], the Tm amounted to 50.2 °C.

With GTCCGTGGAAACACGAAC ((.((((....)))).)), in series [1], the folding enthalpy is -21 kcal/mol. Besides, the Tm in series [2] came to 39.7 °C.

For GCGAAGCGAAAGCCTAGC ((.(.((....)).).)), the folding enthalpy in series [1] is -7.6 kcal/mol. In addition, in series [2], the Tm was determined as 40.2 °C.

For the sequence GTTGAAGAAATTCAAC ((((((....)))))), the folding enthalpy in series [1] is -27.1 kcal/mol. The Tm in series [2] came to 45.8 °C.

As to GGACCCCGAAAGGGATCC (((.(((....))).))), in series [1], the folding enthalpy was -26.9 kcal/mol. The Tm in series [2] was 55.3 °C.

As for GGTGGATCGAAAGATACC (((..(((....)))))), the folding enthalpy in series [1] was -18.4 kcal/mol. The Tm in series [2] was 35.6 °C.

In the case of GCGACGGTTCGC ((((....)))), the folding enthalpy in series [1] was -20.1 kcal/mol. In addition, in series [2], the Tm was 49.1 °C.

For GCCTTCGAAAGAAAGGC ((((((....))).))), in series [1], the folding enthalpy was -30.3 kcal/mol. Moreover, in series [2], the Tm worked out at 54 °C.

For GGTACGGGAAACCGTATC (.(((((....))))).), the folding enthalpy in series [1] was -25.7 kcal/mol. Also, the Tm in series [2] stood at 49.7 °C.

With GCAGAGCGAAAGCGGTGC (((..((....))..))), the folding enthalpy in series [1] was -23.7 kcal/mol. In addition, the Tm in series [2] came to 63.5 °C.

Turning to GTGAGAGGAAACCCTCAC (((((.(....).))))), the folding enthalpy in series [1] is -26.2 kcal/mol. In addition, in series [2], the Tm was determined as 43.5 °C.

As to GCGCGCGAAAGCGCTCGC ((((((....)))..))), the folding enthalpy in series [1] is -10.5 kcal/mol. The Tm in series [2] came to 59.4 °C.

As to GTCGCCGGAAACGGTGAC (((.(((....))).))), the folding enthalpy in series [1] is -41.5 kcal/mol. In series [2], the Tm stood at 63.7 °C.

Consider GATCTGGGAACAGATC ((((((....)))))), for which the folding enthalpy in series [1] was -39.8 kcal/mol. Further, in series [2], the Tm stood at 54.5 °C.

On to GGTATGCGAAAGCAGACC (((.(((....))).))), for which the folding enthalpy in series [1] was -35.3 kcal/mol. For the same sequence, in series [2], the Tm is 65.1 °C.

For the sequence GGATGGCGAAAGCCCTCC (((.(((....))).))), in series [1], the folding enthalpy was -31.2 kcal/mol. Moreover, in series [2], the Tm came to 49.2 °C.

For GTTGTAGGAAACTACAGC (.(((((....))))).), the folding enthalpy in series [1] was -25.8 kcal/mol. Further, in series [2], the Tm is 42 °C.

As for GTTAAAGGAAACTTTAAC (((((((....))))))), the folding enthalpy in series [1] was -34.6 kcal/mol. In addition, the Tm in series [2] amounted to 46.6 °C.

As for GACCCCGAAAGGGAGGTC ((((((....)))..))), the folding enthalpy in series [1] is -21.8 kcal/mol. For the same sequence, the Tm in series [2] was 49.4 °C.

Regarding GGTTTGCCGAAAGGCACC (((..(((....)))))), the folding enthalpy in series [1] was -8.06 kcal/mol. Further, in series [2], the Tm is 30.7 °C.

With GCTCACGGAAACGCAAGC (((..((....))..))), the folding enthalpy in series [1] is -8.31 kcal/mol. Further, the Tm in series [2] was determined as 26.8 °C.

Consider GCGACCGGAAACAGTCGC (((((.(....).))))), for which, in series [1], the folding enthalpy was -39.2 kcal/mol. The Tm in series [2] turned out to be 55.1 °C.

For the sequence GCTTGGCGAAAGCACAGC (((..((....))..))), the folding enthalpy in series [1] is -18.2 kcal/mol. Besides, in series [2], the Tm was found to be 42.2 °C.

For the sequence GCGAACGGAAACATCCGC (((.(.(....).).))), the folding enthalpy in series [1] is -7.45 kcal/mol. Moreover, in series [2], the Tm was 20.9 °C.
